Measurements pooled from the literature.
Compare with care: the assays were run in different laboratories.
Target: Phosphatidylinositol 3-kinase C2 domain-containing subunit gamma (PIK3C2G, Homo sapiens, UniProt O75747)

Structure (SMILES)	assay	conditions	measurement	value
Cc1ccc(C(=O)Nc2ccc(CN3CCN(C)CC3)c(C(F)(F)F)c2)cc1C#Cc1cnc2cccnn12	cell-free assay	23.5 nM	remaining signal	85%
C=CC(=O)Nc1cc(Nc2nccc(Nc3cc(Cl)c(F)cc3C(C)(C)O)n2)c(OC)cc1N1CC[C@@H](N(C)C)C1	enzyme activity, inhibitor	1 µM	inhibition	-3%
CS(=O)(=O)Nc1cccc(-c2csc(NC(=O)CSc3nc4nccnc4c(=O)n3CCc3ccccc3)n2)c1	enzyme activity, inhibitor	10 µM	inhibition	16%
Cc1ccc(NC(=O)c2ccc(C)c(C(F)(F)F)c2)cc1C#Cc1nn(C2CCC(O)CC2)c2ncnc(N)c12 (stereo not shown)	cell-free assay	10 µM	remaining signal	98%
Cc1cc(NC(=O)c2cccc3cc(-c4cccc5[nH]nc(N)c45)ccc23)ccc1F	enzyme activity, inhibitor	0.1 µM	activity vs control	103%
CN(C)CC#Cc1ccc(OCCCc2sc(N3CCc4cccc(C(=O)Nc5nc6ccccc6s5)c4C3)nc2C(=O)O)c(F)c1	cell-free assay, competition with immobilised ligand	1 µM	remaining binding	100%
O=C(CSc1nc2nccnc2c(=O)n1CCc1ccccc1)Nc1nccs1	enzyme activity, inhibitor	10 µM	inhibition	76%
Cc1ccc(C(=O)NCc2ccsc2)cc1C#Cc1cn(C(C)C)c2ncnc(N)c12	enzyme activity, inhibitor	1 µM	activity vs control	86%
Nc1ncnc2occ(-c3ccc(NC(=O)Nc4cc(C(F)(F)F)ccc4F)cc3)c12	cell-free assay	20 µM	remaining signal	93%
CO[C@H]1CC[C@H](CNc2ccc(S(=O)(=O)NC(=O)c3ccc(N4CCN(CC5=C(c6ccc(Cl)cc6)CC(C)(C)CC5)CC4)cc3Oc3cnc4[nH]ccc4c3)cc2[N+](=O)[O-])CC1	cell-free assay, competition with immobilised ligand	1 µM	remaining binding	72%
COc1cc(Cl)c(C(=O)N[C@@H](CN[C@H]2CC[C@@H](N)CC2)Cc2ccc(C#N)cc2)cc1-c1ccc(CN[C@H](C)c2ccc(C)cc2)o1	enzyme activity, inhibitor	1 µM	remaining activity	96%
Cc1cnc(NC2CCOCC2)nc1-n1cnc(C(=O)NC(CN)c2cc(F)cc(Cl)c2)c1 (stereo not shown)	enzyme activity, inhibitor, radiometric	1 µM	remaining activity	100%
CN1CC(Oc2cnc(C#N)cc2-c2ccn3nc(NC(=O)C4CC4)cc3c2)C1	enzyme activity, inhibitor	1 µM	inhibition	-6%
